# Experimental data reported in ChEMBL document CHEMBL5247575 (J Med Chem, 2018).
# System: Escherichia coli
# Experiment: Synergistic antibacterial activity against Escherichia coli DH10B assessed as cefepime MIC at 4 ug/ml by broth microdilution method
# Format: functional
# Details: dose 4 µg/ml
row,Compound,MIC
1,O=C(NNC(=O)[C@@H]1CC[C@@H]2CN1C(=O)N2OS(=O)(=O)O)[C@@H]1CCCNC1 [ZIDEBACTAM],≤ 0.12 µg/mL

# System: Acinetobacter baumannii
# Experiment: Synergistic antibacterial activity against Acinetobacter baumannii PR448 producing OXA-23 assessed as cefepime MIC at 4 ug/ml by broth microdilution method
# Format: functional
# Details: dose 4 µg/ml
row,Compound,MIC
1,O=C(NNC(=O)[C@@H]1CC[C@@H]2CN1C(=O)N2OS(=O)(=O)O)[C@@H]1CCCNC1 [ZIDEBACTAM],4 µg/mL

# System: Klebsiella pneumoniae
# Experiment: Synergistic antibacterial activity against Klebsiella pneumoniae NY BS producing OXA-232 assessed as meropenem MIC at 4 ug/ml by broth microdilution method
# Format: functional
# Details: dose 4 µg/ml
row,Compound,MIC
1,O=C(NNC(=O)[C@@H]1CC[C@@H]2CN1C(=O)N2OS(=O)(=O)O)[C@@H]1CCCNC1 [ZIDEBACTAM],≤ 0.12 µg/mL

# System: Klebsiella pneumoniae
# Experiment: Synergistic antibacterial activity against Klebsiella pneumoniae jefferson 1775 producing OXA-48 assessed as meropenem MIC at 8 ug/ml by broth microdilution method
# Format: functional
# Details: dose 8 µg/ml
row,Compound,MIC
1,O=C(NNC(=O)[C@@H]1CC[C@@H]2CN1C(=O)N2OS(=O)(=O)O)[C@@H]1CCCNC1 [ZIDEBACTAM],≤ 0.12 µg/mL

# System: Escherichia coli
# Experiment: Synergistic antibacterial activity against Escherichia coli DH10B assessed as meropenem MIC at 4 ug/ml by broth microdilution method
# Format: functional
# Details: dose 4 µg/ml
row,Compound,MIC
1,O=C(NNC(=O)[C@@H]1CC[C@@H]2CN1C(=O)N2OS(=O)(=O)O)[C@@H]1CCCNC1 [ZIDEBACTAM],≤ 0.12 µg/mL

# System: Klebsiella pneumoniae
# Experiment: Synergistic antibacterial activity against Klebsiella pneumoniae 729/1679 producing KPC-3 assessed as meropenem MIC at 4 ug/ml by broth microdilution method
# Format: functional
# Details: dose 4 µg/ml
# Method in brief: (§1)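 Broth microdilution per CLSI guidelines, using custom frozen panels. […] Each partner drug was also tested alone. MICs were run in triplicate and the modal value is reported.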
row,Compound,MIC
1,O=C(NNC(=O)[C@@H]1CC[C@@H]2CN1C(=O)N2OS(=O)(=O)O)[C@@H]1CCCNC1 [ZIDEBACTAM],≤ 0.12 µg/mL

# System: Klebsiella pneumoniae
# Experiment: Synergistic antibacterial activity against Klebsiella pneumoniae 1084/1957 producing KPC-3 assessed as cefepime MIC at 8 ug/ml by broth microdilution method
# Format: functional
# Details: dose 8 µg/ml
# Method in brief: as §1
row,Compound,MIC
1,O=C(NNC(=O)[C@@H]1CC[C@@H]2CN1C(=O)N2OS(=O)(=O)O)[C@@H]1CCCNC1 [ZIDEBACTAM],≤ 0.12 µg/mL

# System: Acinetobacter baumannii
# Experiment: Synergistic antibacterial activity against Acinetobacter baumannii PR359 producing OXA-23 assessed as cefepime MIC at 8 ug/ml by broth microdilution method
# Format: functional
# Details: dose 8 µg/ml
row,Compound,MIC
1,O=C(NNC(=O)[C@@H]1CC[C@@H]2CN1C(=O)N2OS(=O)(=O)O)[C@@H]1CCCNC1 [ZIDEBACTAM],16 µg/mL

# System: Acinetobacter baumannii
# Experiment: Synergistic antibacterial activity against Acinetobacter baumannii PR474 producing OXA-23/24/40 assessed as meropenem MIC at 4 ug/ml by broth microdilution method
# Format: functional
# Details: dose 4 µg/ml
row,Compound,MIC
1,O=C(NNC(=O)[C@@H]1CC[C@@H]2CN1C(=O)N2OS(=O)(=O)O)[C@@H]1CCCNC1 [ZIDEBACTAM],> 16 µg/mL

# System: Acinetobacter baumannii
# Experiment: Synergistic antibacterial activity against Acinetobacter baumannii PR440 producing OXA-23/24/40 assessed as meropenem MIC at 8 ug/ml by broth microdilution method
# Format: functional
# Details: dose 8 µg/ml
row,Compound,MIC
1,O=C(NNC(=O)[C@@H]1CC[C@@H]2CN1C(=O)N2OS(=O)(=O)O)[C@@H]1CCCNC1 [ZIDEBACTAM],> 16 µg/mL

# System: Pseudomonas aeruginosa
# Experiment: Synergistic antibacterial activity against Pseudomonas aeruginosa CL232 assessed as cefepime MIC at 4 ug/ml by broth microdilution method
# Format: functional
# Details: dose 4 µg/ml
row,Compound,MIC
1,O=C(NNC(=O)[C@@H]1CC[C@@H]2CN1C(=O)N2OS(=O)(=O)O)[C@@H]1CCCNC1 [ZIDEBACTAM],16 µg/mL

# System: Acinetobacter baumannii
# Experiment: Synergistic antibacterial activity against Acinetobacter baumannii PR363 producing OXA-23 assessed as cefepime MIC at 8 ug/ml by broth microdilution method
# Format: functional
# Details: dose 8 µg/ml
row,Compound,MIC
1,O=C(NNC(=O)[C@@H]1CC[C@@H]2CN1C(=O)N2OS(=O)(=O)O)[C@@H]1CCCNC1 [ZIDEBACTAM],8 µg/mL

# System: Acinetobacter baumannii
# Experiment: Synergistic antibacterial activity against Acinetobacter baumannii PR359 producing OXA-23 assessed as meropenem MIC at 4 ug/ml by broth microdilution method
# Format: functional
# Details: dose 4 µg/ml
row,Compound,MIC
1,O=C(NNC(=O)[C@@H]1CC[C@@H]2CN1C(=O)N2OS(=O)(=O)O)[C@@H]1CCCNC1 [ZIDEBACTAM],> 16 µg/mL

# System: Pseudomonas aeruginosa
# Experiment: Synergistic antibacterial activity against Pseudomonas aeruginosa 776 assessed as meropenem MIC at 8 ug/ml by broth microdilution method
# Format: functional
# Details: dose 8 µg/ml
row,Compound,MIC
1,O=C(NNC(=O)[C@@H]1CC[C@@H]2CN1C(=O)N2OS(=O)(=O)O)[C@@H]1CCCNC1 [ZIDEBACTAM],16 µg/mL

# System: Pseudomonas aeruginosa
# Experiment: Antibacterial activity against Pseudomonas aeruginosa 839 by broth microdilution method
# Format: functional
# Details: not given
row,Compound,MIC
1,O=C(NNC(=O)[C@@H]1CC[C@@H]2CN1C(=O)N2OS(=O)(=O)O)[C@@H]1CCCNC1 [ZIDEBACTAM],8 µg/mL

# System: Bacteria
# Experiment: Inhibition of bacteria ADC-7 assessed as second order rate constant K2/K using nitrocefin as substrate
# Details: not given
row,Compound,K
1,O=C(NNC(=O)[C@@H]1CC[C@@H]2CN1C(=O)N2OS(=O)(=O)O)[C@@H]1CCCNC1 [ZIDEBACTAM],3.5 10^4/M/s

# System: Escherichia coli
# Experiment: Synergistic antibacterial activity against Escherichia coli DH10B transfected with pBC SK (-) OXA-48 assessed as cefepime MIC at 8 ug/ml by broth microdilution method
# Format: functional
# Details: dose 8 µg/ml
# Method in brief: as §1
row,Compound,MIC
1,O=C(NNC(=O)[C@@H]1CC[C@@H]2CN1C(=O)N2OS(=O)(=O)O)[C@@H]1CCCNC1 [ZIDEBACTAM],≤ 0.12 µg/mL

# System: Acinetobacter baumannii
# Experiment: Synergistic antibacterial activity against ADC deleted Acinetobacter baumannii transfected with pWH1266 producing OXA-24/40 assessed as cefepime MIC at 4 ug/ml by broth microdilution method
# Format: functional
# Details: dose 4 µg/ml
row,Compound,MIC
1,O=C(NNC(=O)[C@@H]1CC[C@@H]2CN1C(=O)N2OS(=O)(=O)O)[C@@H]1CCCNC1 [ZIDEBACTAM],16 µg/mL

# System: Klebsiella pneumoniae
# Experiment: Synergistic antibacterial activity against Klebsiella pneumoniae NY BS producing OXA-232 assessed as cefepime MIC at 4 ug/ml by broth microdilution method
# Format: functional
# Details: dose 4 µg/ml
row,Compound,MIC
1,O=C(NNC(=O)[C@@H]1CC[C@@H]2CN1C(=O)N2OS(=O)(=O)O)[C@@H]1CCCNC1 [ZIDEBACTAM],≤ 0.12 µg/mL

# System: Klebsiella pneumoniae
# Experiment: Synergistic antibacterial activity against Klebsiella pneumoniae 1315/2198 producing KPC-3 assessed as cefepime MIC at 4 ug/ml by broth microdilution method
# Format: functional
# Details: dose 4 µg/ml
# Method in brief: as §1
row,Compound,MIC
1,O=C(NNC(=O)[C@@H]1CC[C@@H]2CN1C(=O)N2OS(=O)(=O)O)[C@@H]1CCCNC1 [ZIDEBACTAM],≤ 0.12 µg/mL
